# Several values for one entry are separate records, joined by “and”; a condition that tells them apart may be missing. Equal values may be shown once.
# Tested on: Fibroblast
# Assay: Multiplex assay against human fibroblast
# Type: toxicity, cell-based
# In short: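 Tubulin, mitochondrial-mass and membrane-permeability phenotypes are per cents of healthy-nucleus cells. Cells were gated by CellPathfinder machine learning into Hoechst high-intensity objects or normal cells, normal cells into healthy, pyknosed or fragmented nuclei, and pyknosed cells into mitotic or apoptotic. Before that, live cells stained at seeding with Hoechst33342, BioTracker Green Microtubule Cytoskeleton Dye, MitoTracker Red and Annexin V Alexa Fluor 680 were imaged on a CQ1 microscope at 37°C and 5% CO2 after compound addition.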
# [1] = 12 h, 1 µM, compound concentration 1 uM
# [2] = 12 h, 10 µM, compound concentration 10 uM
# [3] = 24 h, 1 µM, compound concentration 1 uM
# [4] = 24 h, 10 µM, compound concentration 10 uM
# [5] = 48 h, 1 µM, compound concentration 1 uM
# [6] = 48 h, 10 µM, compound concentration 10 uM
smiles,measurement,setting,value
CSCC[C@H](NC=O)C(=O)N[C@@H](CC(C)C)C(=O)N[C@@H](Cc1ccccc1)C(=O)O,Population Fragmented Nuclei (%),[1],18% and 29%
same,Population Healthy Nuclei (%),[1],69% and 51%
same,Population Mitochondria Different-Phenotype (%),[1],3% and 4%
same,Population Tubulin-Different-Phenotype (%),[1],26% and 39%
same,Total Cell Count,[1],182 and 175
same,Population Fragmented Nuclei (%),[2],27%
same,Population Healthy Nuclei (%),[2],39%
same,Population Hoechst High Intensity Objects (%),[2],38%
same,Population Membrane Permeable-Phenotype (%),[2],9%
same,Population Mitochondria Different-Phenotype (%),[2],5% and 3%
same,Population Normal (%),[2],61%
same,Population Tubulin-Different-Phenotype (%),[2],24% and 35%
same,Total Cell Count,[2],112 and 315
same,Population Fragmented Nuclei (%),[3],35%
same,Population Healthy Nuclei (%),[3],73% and 46%
same,Population Hoechst High Intensity Objects (%),[3],7%
same,Population Mitochondria Different-Phenotype (%),[3],4% and 9%
same,Population Normal (%),[3],92%
same,Population Tubulin-Different-Phenotype (%),[3],18% and 43%
same,Total Cell Count,[3],173 and 179
same,Population Fragmented Nuclei (%),[4],19%
same,Population Healthy Nuclei (%),[4],38%
same,Population Hoechst High Intensity Objects (%),[4],32%
same,Population Membrane Permeable-Phenotype (%),[4],3%
same,Population Mitochondria Different-Phenotype (%),[4],7% and 10%
same,Population Normal (%),[4],67%
same,Population Tubulin-Different-Phenotype (%),[4],25% and 47%
same,Total Cell Count,[4],107 and 230
same,Population Fragmented Nuclei (%),[5],16% and 36%
same,Population Healthy Nuclei (%),[5],69% and 47%
same,Population Mitochondria Different-Phenotype (%),[5],1% and 8%
same,Population Tubulin-Different-Phenotype (%),[5],21% and 54%
same,Total Cell Count,[5],184 and 174
same,Population Fragmented Nuclei (%),[6],18%
same,Population Healthy Nuclei (%),[6],44%
same,Population Hoechst High Intensity Objects (%),[6],29%
same,Population Membrane Permeable-Phenotype (%),[6],4%
same,Population Mitochondria Different-Phenotype (%),[6],4% and 1%
same,Population Normal (%),[6],70%
same,Population Tubulin-Different-Phenotype (%),[6],24% and 47%
same,Total Cell Count,[6],110 and 231
O=C1N=C(NCc2cccs2)S/C1=C\c1ccc2ncccc2c1,Population Apoptotic (%),[1],15.79% and 17.07%
same,Population Healthy Nuclei (%),[1],66.3% and 76.85%
same,Population Hoechst High Intensity Objects (%),[1],0%
same,Population Membrane Permeable-Phenotype (%),[1],3.28% and 1.28%
same,Population Mitochondria Different-Phenotype (%),[1],4.92% and 6.41%
same,Population Mitotic Cells (%),[1],84.21% and 82.93%
same,Population Normal (%),[1],100%
same,Population Pyknosed Nuclei (%),[1],20.65% and 20.2%
same,Population Tubulin-Different-Phenotype (%),[1],6.56% and 12.82%
same,Total Cell Count,[1],184 and 203
same,Population Apoptotic (%),[2],20.69% and 27.27%
same,Population Healthy Nuclei (%),[2],61.15% and 75.14%
same,Population Hoechst High Intensity Objects (%),[2],0%
same,Population Membrane Permeable-Phenotype (%),[2],14.58% and 10.29%
same,Population Mitochondria Different-Phenotype (%),[2],25% and 16.91%
same,Population Mitotic Cells (%),[2],79.31% and 72.73%
same,Population Normal (%),[2],100%
same,Population Pyknosed Nuclei (%),[2],18.47% and 18.23%
same,Population Tubulin-Different-Phenotype (%),[2],34.38% and 55.15%
same,Total Cell Count,[2],157 and 181
same,Population Apoptotic (%),[3],14.29% and 17.86%
same,Population Fragmented Nuclei (%),[3],10.34% and 5.09%
same,Population Healthy Nuclei (%),[3],72.41% and 81.94%
same,Population Hoechst High Intensity Objects (%),[3],0%
same,Population Membrane Permeable-Phenotype (%),[3],4.08% and 3.39%
same,Population Mitochondria Different-Phenotype (%),[3],5.44% and 3.39%
same,Population Mitotic Cells (%),[3],85.71% and 82.14%
same,Population Normal (%),[3],100%
same,Population Pyknosed Nuclei (%),[3],17.24% and 12.96%
same,Population Tubulin-Different-Phenotype (%),[3],7.48% and 19.77%
same,Total Cell Count,[3],203 and 216
same,Population Apoptotic (%),[4],19.05% and 33.33%
same,Population Fragmented Nuclei (%),[4],12.93% and 9.6%
same,Population Healthy Nuclei (%),[4],72.79% and 76.84%
same,Population Hoechst High Intensity Objects (%),[4],0%
same,Population Membrane Permeable-Phenotype (%),[4],11.21% and 5.88%
same,Population Mitochondria Different-Phenotype (%),[4],23.36% and 20.59%
same,Population Mitotic Cells (%),[4],80.95% and 66.67%
same,Population Normal (%),[4],100%
same,Population Pyknosed Nuclei (%),[4],14.29% and 13.56%
same,Population Tubulin-Different-Phenotype (%),[4],49.53% and 66.91%
same,Total Cell Count,[4],147 and 177
same,Population Apoptotic (%),[5],14.81% and 21.05%
same,Population Fragmented Nuclei (%),[5],8.85% and 4.11%
same,Population Healthy Nuclei (%),[5],79.2% and 87.21%
same,Population Hoechst High Intensity Objects (%),[5],0%
same,Population Membrane Permeable-Phenotype (%),[5],1.12% and 4.19%
same,Population Mitochondria Different-Phenotype (%),[5],8.38% and 5.76%
same,Population Mitotic Cells (%),[5],85.19% and 78.95%
same,Population Normal (%),[5],100%
same,Population Pyknosed Nuclei (%),[5],11.95% and 8.68%
same,Population Tubulin-Different-Phenotype (%),[5],6.7% and 19.37%
same,Total Cell Count,[5],226 and 219
same,Population Apoptotic (%),[6],44.44% and 38.89%
same,Population Fragmented Nuclei (%),[6],18.54% and 16.67%
same,Population Healthy Nuclei (%),[6],75.5% and 74.24%
same,Population Hoechst High Intensity Objects (%),[6],0%
same,Population Membrane Permeable-Phenotype (%),[6],2.63% and 12.24%
same,Population Mitochondria Different-Phenotype (%),[6],33.33% and 14.29%
same,Population Mitotic Cells (%),[6],55.56% and 61.11%
same,Population Normal (%),[6],100%
same,Population Pyknosed Nuclei (%),[6],5.96% and 9.09%
same,Population Tubulin-Different-Phenotype (%),[6],47.37% and 63.95%
same,Total Cell Count,[6],151 and 198
CCn1c(-c2nc3cc(C(=O)N4CCCC(N)C4)ccc3n2C)cc2ccccc21.Cl (stereo unspecified),Population Fragmented Nuclei (%),[1],17% [middle of 4 runs]
same,Population Healthy Nuclei (%),[1],67% and 54% and 55.75% and 78.2%
same,Population Hoechst High Intensity Objects (%),[1],3% and 5% and 0%
same,Population Membrane Permeable-Phenotype (%),[1],0% and 2% and 1.03% and 4.85%
same,Population Mitotic Cells (%),[1],77.42% [middle of 4 runs]
same,Population Normal (%),[1],96% and 94% and 100%
same,Population Pyknosed Nuclei (%),[1],15% and 23% and 28.16% and 14.69%
same,Population Tubulin-Different-Phenotype (%),[1],27% and 41% and 21.65% and 21.21%
same,Total Cell Count,[1],128 and 167 and 174 and 211
same,Population Healthy Nuclei (%),[2],63% and 37% and 62.74% and 73.72%
same,Population Hoechst High Intensity Objects (%),[2],1% and 3% and 0%
same,Population Membrane Permeable-Phenotype (%),[2],0% and 10.3% and 7.87%
same,Population Mitochondria Different-Phenotype (%),[2],18% and 19% and 29.7% and 27.78%
same,Population Mitotic Cells (%),[2],58% and 61% and 89.16% and 71.43%
same,Population Normal (%),[2],98% and 96% and 100%
same,Population Pyknosed Nuclei (%),[2],29% [middle of 4 runs]
same,Population Tubulin-Different-Phenotype (%),[2],69% and 80% and 72.73% and 81.48%
same,Total Cell Count,[2],221 and 186 and 263 and 293
same,Population Fragmented Nuclei (%),[3],22% [middle of 4 runs]
same,Population Healthy Nuclei (%),[3],68% and 54% and 66.49% and 74.56%
same,Population Hoechst High Intensity Objects (%),[3],0% and 9%
same,Population Membrane Permeable-Phenotype (%),[3],0% and 3% and 2.33% and 7.06%
same,Population Mitotic Cells (%),[3],70.59% [middle of 4 runs]
same,Population Normal (%),[3],99% and 90% and 100%
same,Population Pyknosed Nuclei (%),[3],17% [middle of 4 runs]
same,Population Tubulin-Different-Phenotype (%),[3],30% [middle of 4 runs]
same,Total Cell Count,[3],127 and 184 and 194 and 228
same,Population Healthy Nuclei (%),[4],66% and 46% and 70.93% and 75.81%
same,Population Hoechst High Intensity Objects (%),[4],3% and 4% and 0%
same,Population Membrane Permeable-Phenotype (%),[4],0% and 2% and 4.95% and 6.19%
same,Population Mitochondria Different-Phenotype (%),[4],40.95% [middle of 4 runs]
same,Population Mitotic Cells (%),[4],45.1% [middle of 4 runs]
same,Population Normal (%),[4],96% and 95% and 100%
same,Population Pyknosed Nuclei (%),[4],23% [middle of 4 runs]
same,Population Tubulin-Different-Phenotype (%),[4],76% and 82% and 83.33% and 85.24%
same,Total Cell Count,[4],231 and 189 and 313 and 277
same,Population Healthy Nuclei (%),[5],67% and 51% and 79.63% and 83.64%
same,Population Hoechst High Intensity Objects (%),[5],2% and 5% and 0%
same,Population Membrane Permeable-Phenotype (%),[5],1% and 2% and 1.16% and 4.47%
same,Population Normal (%),[5],97% and 94% and 100%
same,Population Pyknosed Nuclei (%),[5],8% and 15% and 6.02% and 7.01%
same,Total Cell Count,[5],137 and 193 and 216 and 214
same,Population Apoptotic (%),[6],76.92% [middle of 4 runs]
same,Population Healthy Nuclei (%),[6],72% and 57% and 86.19% and 89.14%
same,Population Hoechst High Intensity Objects (%),[6],3% and 0%
same,Population Membrane Permeable-Phenotype (%),[6],0% and 3.83% and 7.75%
same,Population Mitochondria Different-Phenotype (%),[6],22% and 16% and 24.74% and 18.08%
same,Population Normal (%),[6],96% and 100%
same,Population Pyknosed Nuclei (%),[6],8% and 3.3% and 4.28%
same,Population Tubulin-Different-Phenotype (%),[6],85% and 61.67% and 81.55%
same,Total Cell Count,[6],232 and 231 and 333 and 304

# — ChEMBL document CHEMBL5724801, “EUbOPEN Chemogenomics Library - Multiplex” (2024)
